Tests used:
[1] = target: Myosin light chain kinase (Homo sapiens) (UniProt Q32MK0); assay: Binding affinity to wild-type human partial length MLCK (D488 to K800 residues) expressed in Escherichia coli BL21 at 1 uM by Kinomescan method relative to control
[2] = target: Non-receptor tyrosine-protein kinase TYK2 (Homo sapiens) (UniProt P29597); assay: Binding affinity to wild-type human partial length TYK2 JH2 pseudokinase domain (G556 to D888 residues) expressed in HEK293 cells at 1 uM by Kinomescan method relative to control; assay type: cell-based
[3] = target: Angiopoietin-1 receptor (Homo sapiens) (UniProt Q02763); assay: Binding affinity to wild-type human partial length TIE2 (N804 to T1112 residues) expressed in Escherichia coli BL21 at 1 uM by Kinomescan method relative to control
[4] = target: Serine/threonine-protein kinase PLK3 (Homo sapiens) (UniProt Q9H4B4); assay: Binding affinity to wild-type human partial length PLK3 (A42 to L334 residues) expressed in HEK293 cells at 1 uM by Kinomescan method relative to control; assay type: cell-based
Aurora kinase C = target: T1, Aurora kinase C (Homo sapiens, UniProt Q9UQB9); assay: Inhibition of recombinant full length GST-tagged human Aurora C expressed in baculovirus expression system by Z'LYTE assay
T1 sequence (Q9UQB9 whole entry): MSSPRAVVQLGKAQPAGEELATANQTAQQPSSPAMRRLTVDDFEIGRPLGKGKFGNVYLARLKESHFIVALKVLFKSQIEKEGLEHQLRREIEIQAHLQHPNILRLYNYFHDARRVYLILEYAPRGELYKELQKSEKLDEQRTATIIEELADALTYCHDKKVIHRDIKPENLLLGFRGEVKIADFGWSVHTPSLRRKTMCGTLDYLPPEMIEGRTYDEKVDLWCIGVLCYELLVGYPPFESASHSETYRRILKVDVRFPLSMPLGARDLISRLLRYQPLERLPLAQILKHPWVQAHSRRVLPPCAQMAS
Method in brief: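 Biochemical IC50 from a Z'LYTE kinase assay, with ATP at the Km for each kinase. Values are reported with standard error.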

[5] = target: Platelet-derived growth factor receptor beta (Homo sapiens) (UniProt P09619); assay: Binding affinity to wild-type human partial length PDGFRB (V582 to Y1009 residues) expressed in Escherichia coli BL21 at 1 uM by Kinomescan method relative to control
[6] = target: Serine/threonine-protein kinase Nek2 (Homo sapiens) (UniProt P51955); assay: Binding affinity to wild-type human partial length NEK2 (M1 to K309 residues) expressed in Escherichia coli BL21 at 1 uM by Kinomescan method relative to control
[7] = tested on: Phosphatidylinositol 4,5-bisphosphate 3-kinase catalytic subunit alpha isoform (Homo sapiens), P42336 [E542K]; assay: Binding affinity to human partial length PIK3CA E542K mutant (R108 to N1068 residues) expressed in HEK293 cells at 1 uM by Kinomescan method relative to control; assay type: cell-based
[8] = target: Serine/threonine-protein kinase tousled-like 1 (Homo sapiens) (UniProt Q9UKI8); assay: Binding affinity to wild-type human partial length TLK1 (K447 to A754 residues) expressed in Escherichia coli BL21 at 1 uM by Kinomescan method relative to control
[9] = target: Serine/threonine-protein kinase SIK3 (Homo sapiens) (UniProt Q9Y2K2); assay: Binding affinity to wild-type human partial length QSK (A90 to L395 residues) expressed in HEK293 cells at 1 uM by Kinomescan method relative to control; assay type: cell-based
[10] = target: Serine/threonine-protein kinase Nek3 (Homo sapiens) (UniProt P51956); assay: Binding affinity to wild-type human full length NEK3 (M1 to R506 residues) expressed in HEK293 cells at 1 uM by Kinomescan method relative to control; assay type: cell-based
Method in brief: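 Kinome-wide competition binding panel run by an outside provider, with each compound tested at a single concentration. Activity is read against the kinase panel.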

[11] = target: Cyclin-dependent kinase 16 (Homo sapiens) (UniProt Q00536); assay: Binding affinity to wild-type human partial length PCTK1 (G160 to A474 residues) expressed in HEK293 cells at 1 uM by Kinomescan method relative to control; assay type: cell-based
[12] = tested on: Hepatocyte growth factor receptor (Homo sapiens), P08581 [Y1235D]; assay: Binding affinity to human partial length MET Y1235D mutant (D1010 to S1367 residues) expressed in Escherichia coli BL21 at 1 uM by Kinomescan method relative to control
[13] = target: Activin receptor type-1 (Homo sapiens) (UniProt Q04771); assay: Binding affinity to wild-type human ACVR1 (C188 to C509 residues) expressed in Escherichia coli BL21 at 1 uM by Kinomescan method relative to control
[14] = target: Serine/threonine-protein kinase SIK1 (Homo sapiens) (UniProt P57059); assay: Binding affinity to wild-type human partial length SIK (M1 to Y304 residues) expressed in Escherichia coli BL21 at 1 uM by Kinomescan method relative to control
[15] = target: Transient receptor potential cation channel subfamily M member 6 (Homo sapiens) (UniProt Q9BX84); assay: Binding affinity to wild-type human partial length TRPM6 (Q1723 to I1998 residues) expressed in HEK293 cells at 1 uM by Kinomescan method relative to control; assay type: cell-based
[16] = tested on: Tyrosine-protein kinase ABL1 (Homo sapiens), P00519 [Q252H]; assay: Binding affinity to human phosphorylated ABL1 Q252H mutant expressed in HEK293 cells at 1 uM by Kinomescan method relative to control; assay type: cell-based
[17] = target: Mitogen-activated protein kinase kinase kinase kinase 4 (Homo sapiens) (UniProt O95819); assay: Binding affinity to wild-type human partial length MAP4K4 (M1 to R310 residues) expressed in Escherichia coli BL21 at 1 uM by Kinomescan method relative to control
Aurora kinase B = Aurora kinase B (Homo sapiens, UniProt Q96GD4); assay: Binding affinity to wild-type human partial length AURKB (D25 to A303 residues) expressed in HEK293 cells at 1 uM by Kinomescan method relative to control; assay type: cell-based
[18] = target: Macrophage-stimulating protein receptor (Homo sapiens) (UniProt Q04912); assay: Binding affinity to wild-type human partial length MST1R (I1057 to L1363 residues) expressed in Escherichia coli BL21 at 1 uM by Kinomescan method relative to control
[19] = target: BMP-2-inducible protein kinase (Homo sapiens) (UniProt Q9NSY1); assay: Binding affinity to wild-type human partial length BIKE (S34 to N329 residues) expressed in Escherichia coli BL21 at 1 uM by Kinomescan method relative to control
[20] = target: Serine/threonine-protein kinase Chk2 (Homo sapiens) (UniProt O96017); assay: Binding affinity to wild-type human partial length CHEK2 (S253 to E574 residues) expressed in Escherichia coli BL21 at 1 uM by Kinomescan method relative to control
[21] = target: Cyclin-dependent kinase 11B (Homo sapiens) (UniProt P21127); assay: Binding affinity to wild-type human partial length CDC2L1 (P353 to G692 residues) expressed in Escherichia coli BL21 at 1 uM by Kinomescan method relative to control

Chain of Serine/threonine-protein kinase SIK3 (Homo sapiens) (Q9Y2K2 whole entry, looked up, the tested form may be a part): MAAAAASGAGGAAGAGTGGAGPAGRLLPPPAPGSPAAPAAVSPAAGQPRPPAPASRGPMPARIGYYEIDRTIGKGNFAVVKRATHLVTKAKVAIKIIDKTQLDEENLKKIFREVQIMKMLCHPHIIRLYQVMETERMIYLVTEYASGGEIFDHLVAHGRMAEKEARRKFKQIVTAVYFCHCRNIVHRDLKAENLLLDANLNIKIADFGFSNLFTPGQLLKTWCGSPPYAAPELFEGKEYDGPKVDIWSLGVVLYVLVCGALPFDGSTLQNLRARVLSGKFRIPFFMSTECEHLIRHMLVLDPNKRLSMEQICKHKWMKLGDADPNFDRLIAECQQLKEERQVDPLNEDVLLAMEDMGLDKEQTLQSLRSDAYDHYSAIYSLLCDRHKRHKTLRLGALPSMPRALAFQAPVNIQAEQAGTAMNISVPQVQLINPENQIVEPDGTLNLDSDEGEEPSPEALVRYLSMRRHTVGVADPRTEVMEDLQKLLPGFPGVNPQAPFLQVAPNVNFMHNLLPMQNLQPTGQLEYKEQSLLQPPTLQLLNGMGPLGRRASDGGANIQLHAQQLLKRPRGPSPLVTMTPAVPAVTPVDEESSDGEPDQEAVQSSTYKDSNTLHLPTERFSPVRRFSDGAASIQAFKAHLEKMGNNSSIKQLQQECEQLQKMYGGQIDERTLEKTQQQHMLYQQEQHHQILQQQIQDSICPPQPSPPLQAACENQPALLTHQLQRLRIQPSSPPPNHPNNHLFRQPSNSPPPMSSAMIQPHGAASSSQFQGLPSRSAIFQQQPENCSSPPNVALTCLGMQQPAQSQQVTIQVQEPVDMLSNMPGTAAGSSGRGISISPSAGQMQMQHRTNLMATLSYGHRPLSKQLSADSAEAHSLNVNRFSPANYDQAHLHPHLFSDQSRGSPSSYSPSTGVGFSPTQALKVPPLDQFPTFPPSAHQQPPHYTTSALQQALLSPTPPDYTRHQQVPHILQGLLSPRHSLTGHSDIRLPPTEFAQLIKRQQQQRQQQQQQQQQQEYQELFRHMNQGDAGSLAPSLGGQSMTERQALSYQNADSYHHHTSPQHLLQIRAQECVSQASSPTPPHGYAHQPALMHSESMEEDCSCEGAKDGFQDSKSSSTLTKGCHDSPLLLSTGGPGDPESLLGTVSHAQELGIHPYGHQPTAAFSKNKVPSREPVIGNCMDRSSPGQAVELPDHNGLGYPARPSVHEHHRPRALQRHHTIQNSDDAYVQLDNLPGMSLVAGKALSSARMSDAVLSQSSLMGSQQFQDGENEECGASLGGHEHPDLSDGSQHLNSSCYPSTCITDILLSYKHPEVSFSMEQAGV
Chain of Serine/threonine-protein kinase Nek2 (Homo sapiens) (P51955 whole entry, the tested form may be a part, canonical isoform): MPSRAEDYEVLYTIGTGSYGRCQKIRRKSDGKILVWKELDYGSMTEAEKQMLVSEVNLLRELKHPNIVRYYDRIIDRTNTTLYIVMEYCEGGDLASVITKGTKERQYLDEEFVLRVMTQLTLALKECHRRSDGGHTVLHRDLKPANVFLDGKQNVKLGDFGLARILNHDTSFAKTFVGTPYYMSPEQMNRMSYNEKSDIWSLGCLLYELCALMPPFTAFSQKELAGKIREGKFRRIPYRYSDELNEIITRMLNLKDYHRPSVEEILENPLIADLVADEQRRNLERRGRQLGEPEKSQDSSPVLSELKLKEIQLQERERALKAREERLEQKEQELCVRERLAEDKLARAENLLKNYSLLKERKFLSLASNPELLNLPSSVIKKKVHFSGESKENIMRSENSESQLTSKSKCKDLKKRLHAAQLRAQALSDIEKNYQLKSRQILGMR
Chain of Myosin light chain kinase (Homo sapiens) (Q32MK0 whole entry, the tested form may be a part): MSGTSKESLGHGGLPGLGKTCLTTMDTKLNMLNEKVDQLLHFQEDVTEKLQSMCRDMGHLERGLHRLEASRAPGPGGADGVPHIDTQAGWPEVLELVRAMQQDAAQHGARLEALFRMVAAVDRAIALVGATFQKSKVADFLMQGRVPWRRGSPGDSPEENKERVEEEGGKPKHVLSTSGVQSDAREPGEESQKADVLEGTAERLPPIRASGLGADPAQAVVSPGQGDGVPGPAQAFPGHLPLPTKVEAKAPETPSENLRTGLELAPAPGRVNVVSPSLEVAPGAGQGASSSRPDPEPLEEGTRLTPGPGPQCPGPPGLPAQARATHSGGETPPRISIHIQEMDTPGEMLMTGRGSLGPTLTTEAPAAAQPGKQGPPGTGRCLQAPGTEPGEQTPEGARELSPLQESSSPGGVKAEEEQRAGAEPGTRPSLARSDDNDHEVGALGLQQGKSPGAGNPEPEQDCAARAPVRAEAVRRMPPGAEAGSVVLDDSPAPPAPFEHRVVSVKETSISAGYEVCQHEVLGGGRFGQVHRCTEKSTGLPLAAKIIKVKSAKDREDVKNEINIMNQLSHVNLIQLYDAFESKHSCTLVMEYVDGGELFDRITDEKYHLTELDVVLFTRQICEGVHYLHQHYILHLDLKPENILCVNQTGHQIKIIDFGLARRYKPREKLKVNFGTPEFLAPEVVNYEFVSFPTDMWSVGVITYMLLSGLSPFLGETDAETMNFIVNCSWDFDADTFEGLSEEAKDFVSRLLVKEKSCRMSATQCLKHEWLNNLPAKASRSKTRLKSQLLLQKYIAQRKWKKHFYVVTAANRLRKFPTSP
Chain of Serine/threonine-protein kinase tousled-like 1 (Homo sapiens) (Q9UKI8 whole entry, the tested form may be a part): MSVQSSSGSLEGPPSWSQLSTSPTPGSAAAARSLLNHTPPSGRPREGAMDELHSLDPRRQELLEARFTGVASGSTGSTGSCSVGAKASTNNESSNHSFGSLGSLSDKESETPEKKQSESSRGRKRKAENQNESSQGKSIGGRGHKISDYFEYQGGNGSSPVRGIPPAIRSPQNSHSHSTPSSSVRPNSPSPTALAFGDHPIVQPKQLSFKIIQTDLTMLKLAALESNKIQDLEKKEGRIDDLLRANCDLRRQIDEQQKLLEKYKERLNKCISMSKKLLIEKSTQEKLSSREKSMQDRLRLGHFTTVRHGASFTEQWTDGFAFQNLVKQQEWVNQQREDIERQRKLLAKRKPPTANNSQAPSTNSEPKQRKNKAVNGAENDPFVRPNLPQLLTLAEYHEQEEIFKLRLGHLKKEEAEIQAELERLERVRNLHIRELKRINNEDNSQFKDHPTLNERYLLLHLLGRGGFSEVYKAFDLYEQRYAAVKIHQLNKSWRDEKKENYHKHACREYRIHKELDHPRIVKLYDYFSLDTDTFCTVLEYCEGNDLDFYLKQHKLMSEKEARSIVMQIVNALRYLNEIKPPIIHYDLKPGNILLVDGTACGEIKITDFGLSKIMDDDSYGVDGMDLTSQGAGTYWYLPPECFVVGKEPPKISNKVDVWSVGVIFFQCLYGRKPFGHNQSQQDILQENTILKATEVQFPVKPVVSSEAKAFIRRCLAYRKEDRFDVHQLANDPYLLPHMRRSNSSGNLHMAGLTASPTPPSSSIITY
Chain of BMP-2-inducible protein kinase (Homo sapiens) (Q9NSY1 whole entry, looked up, the tested form may be a part): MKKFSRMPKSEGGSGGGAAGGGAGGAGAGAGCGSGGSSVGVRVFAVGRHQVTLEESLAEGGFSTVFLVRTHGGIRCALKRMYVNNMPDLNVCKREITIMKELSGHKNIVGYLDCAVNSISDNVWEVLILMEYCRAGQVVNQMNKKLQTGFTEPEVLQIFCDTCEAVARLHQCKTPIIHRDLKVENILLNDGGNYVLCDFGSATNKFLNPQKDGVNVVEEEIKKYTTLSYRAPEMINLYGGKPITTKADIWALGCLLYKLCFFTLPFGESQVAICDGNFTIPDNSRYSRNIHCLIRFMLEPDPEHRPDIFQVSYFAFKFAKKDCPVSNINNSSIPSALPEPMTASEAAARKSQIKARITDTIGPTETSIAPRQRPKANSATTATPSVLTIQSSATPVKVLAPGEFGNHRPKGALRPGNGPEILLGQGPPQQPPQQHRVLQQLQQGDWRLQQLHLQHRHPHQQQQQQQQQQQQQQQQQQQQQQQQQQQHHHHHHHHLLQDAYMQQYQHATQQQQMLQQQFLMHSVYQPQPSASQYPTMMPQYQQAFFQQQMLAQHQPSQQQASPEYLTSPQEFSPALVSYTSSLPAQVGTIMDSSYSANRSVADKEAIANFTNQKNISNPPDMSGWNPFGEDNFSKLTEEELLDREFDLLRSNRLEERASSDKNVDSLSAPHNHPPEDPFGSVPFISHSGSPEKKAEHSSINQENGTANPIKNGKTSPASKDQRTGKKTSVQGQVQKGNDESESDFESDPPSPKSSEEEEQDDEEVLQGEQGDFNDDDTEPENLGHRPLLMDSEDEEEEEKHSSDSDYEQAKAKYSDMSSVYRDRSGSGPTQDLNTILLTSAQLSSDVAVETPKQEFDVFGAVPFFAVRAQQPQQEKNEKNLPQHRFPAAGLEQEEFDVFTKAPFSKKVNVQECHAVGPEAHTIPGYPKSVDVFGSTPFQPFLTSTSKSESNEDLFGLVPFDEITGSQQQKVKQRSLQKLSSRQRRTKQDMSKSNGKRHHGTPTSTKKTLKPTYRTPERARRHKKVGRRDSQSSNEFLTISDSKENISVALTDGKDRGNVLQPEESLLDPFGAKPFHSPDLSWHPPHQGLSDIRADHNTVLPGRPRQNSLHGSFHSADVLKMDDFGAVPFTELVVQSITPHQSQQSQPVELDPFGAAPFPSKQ
Chain of Serine/threonine-protein kinase Chk2 (Homo sapiens) (O96017 whole entry, the tested form may be a part): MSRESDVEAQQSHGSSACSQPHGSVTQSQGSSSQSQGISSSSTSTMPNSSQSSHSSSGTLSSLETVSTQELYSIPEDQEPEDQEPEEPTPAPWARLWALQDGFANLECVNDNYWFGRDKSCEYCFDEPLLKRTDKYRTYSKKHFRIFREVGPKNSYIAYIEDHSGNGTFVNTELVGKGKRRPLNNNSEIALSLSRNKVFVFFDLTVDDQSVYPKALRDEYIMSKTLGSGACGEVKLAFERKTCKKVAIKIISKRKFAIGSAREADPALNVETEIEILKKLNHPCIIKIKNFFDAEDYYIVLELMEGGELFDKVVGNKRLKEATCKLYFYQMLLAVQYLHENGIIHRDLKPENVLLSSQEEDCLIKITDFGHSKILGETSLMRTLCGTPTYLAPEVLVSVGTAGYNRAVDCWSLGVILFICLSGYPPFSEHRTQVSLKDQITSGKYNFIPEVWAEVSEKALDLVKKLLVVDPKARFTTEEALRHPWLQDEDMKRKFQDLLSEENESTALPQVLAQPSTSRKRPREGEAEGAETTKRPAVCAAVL

Row | SMILES | Activity [1] | Activity [2] | Activity [3] | Activity [4] | IC50 (Aurora kinase C) | Activity [5] | Activity [6] | Activity [7] | Activity [8] | Activity [9] | Activity [10] | Activity [11] | Activity [12] | Activity [13] | Activity [14] | Activity [15] | Activity [16] | Activity [17] | Activity (Aurora kinase B) | Activity [18] | further results
1 | C=CC(=O)Nc1ccc(C(=O)Nc2ccc(Nc3ncc4c(n3)N(C)c3ccc(C)cc3C(=O)N4C)cc2)cc1 | 90% | 88% | 88% | 91% | 63 nM | 94% | 99% | 62% | 94% | 88% | 84% | 100% | 87% | 93% | 95% | 96% | 85% | 98% | 1.8% | 82% | Activity [19]: 85%; Activity [20]: 97%; Activity [21]: 97%
2 | CCC(=O)Nc1ccc(C(=O)Nc2ccc(Nc3ncc4c(n3)N(C)c3ccc(C)cc3C(=O)N4C)cc2)cc1 | 99% | 93% | 54% | 83% | 53 nM | 84% | 100% | 76% | 99% | 100% | 70% | 74% | 91% | 80% | 81% | 100% | 61% | 95% | 1.9% | 85% | Activity [19]: 93%; Activity [20]: 95%; Activity [21]: 100%
